# Assay results from ChEMBL document CHEMBL1151705, “Novel azalides derived from 16-membered macrolides. Part II: Isolation of the linear 9-formylcarboxylic acid and its sequential macrocyclization with an amino alcohol or an azidoamine” (2008).
# Legend:
# Streptococcus pneumoniae [1] = assay: Antimicrobial activity against drug-susceptible Streptococcus pneumoniae DP1 Type1 after 20 hrs by agar dilution method; type: functional
# Outline: (§1)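 Streptococci, H. influenzae and M. catarrhalis were precultured on blood agar plates. Suspensions of about 10⁶ CFU/ml were inoculated onto sensitivity disk agar supplemented with 5% horse blood and incubated at 37 °C for 20 h. MIC was read as the lowest drug concentration with no visible growth.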
# Streptococcus pyogenes [2] = assay: Antimicrobial activity against Streptococcus pyogenes 3 expressing mefA after 20 hrs by agar dilution method; type: functional; outline: as §1
# Moraxella catarrhalis [3] = assay: Antimicrobial activity against drug-susceptible Moraxella catarrhalis 1 after 20 hrs by agar dilution method; type: functional; outline: as §1
# Streptococcus pneumoniae [4] = assay: Antimicrobial activity against Streptococcus pneumoniae 8 expressing inducible ermB after 20 hrs by agar dilution method; type: functional; outline: as §1
# Haemophilus influenzae [5] = assay: Antimicrobial activity against drug-susceptible Haemophilus influenzae 1 after 20 hrs by agar dilution method; type: functional; outline: as §1
# Haemophilus influenzae [6] = assay: Antimicrobial activity against drug-susceptible Haemophilus influenzae 4 after 20 hrs by agar dilution method; type: functional; outline: as §1
# Haemophilus influenzae [7] = assay: Antimicrobial activity against drug-susceptible Haemophilus influenzae 3 after 20 hrs by agar dilution method; type: functional; outline: as §1
# Staphylococcus aureus [8] = assay: Antimicrobial activity against drug-susceptible Staphylococcus aureus 209P JC-1 after 20 hrs by agar dilution method; type: functional
# Outline: (§2)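 Agar dilution MIC. S. aureus seed culture was grown in sensitivity test broth. Cell suspension (about 10⁶ CFU/ml) was inoculated onto sensitivity disk agar with 5% horse blood and incubated at 37 °C for 20 h. MIC was the lowest drug concentration that prevented visible growth.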
# Moraxella catarrhalis [9] = assay: Antimicrobial activity against drug-susceptible Moraxella catarrhalis 2 after 20 hrs by agar dilution method; type: functional; outline: as §1
# Streptococcus pneumoniae [10] = assay: Antimicrobial activity against Streptococcus pneumoniae 7 expressing inducible ermB after 20 hrs by agar dilution method; type: functional; outline: as §1
# Streptococcus pneumoniae [11] = assay: Antimicrobial activity against drug-susceptible Streptococcus pneumoniae 2 after 20 hrs by agar dilution method; type: functional; outline: as §1
# Staphylococcus aureus [12] = assay: Antimicrobial activity against drug-susceptible Staphylococcus aureus 2 after 20 hrs by agar dilution method; type: functional; outline: as §2
# Streptococcus pneumoniae [13] = assay: Antimicrobial activity against Streptococcus pneumoniae 10 expressing mefA after 20 hrs by agar dilution method; type: functional; outline: as §1
# Streptococcus pneumoniae [14] = assay: Antimicrobial activity against drug-susceptible Streptococcus pneumoniae 3 after 20 hrs by agar dilution method; type: functional; outline: as §1
# Staphylococcus aureus [15] = assay: Antimicrobial activity against Staphylococcus aureus 5 expressing inducible ermB after 20 hrs by agar dilution method; type: functional; outline: as §2
# Streptococcus pyogenes [16] = assay: Antimicrobial activity against drug-susceptible Streptococcus pyogenes 1 after 20 hrs by agar dilution method; type: functional; outline: as §1
# Haemophilus influenzae [17] = assay: Antimicrobial activity against drug-susceptible Haemophilus influenzae 2 after 20 hrs by agar dilution method; type: functional; outline: as §1
# Staphylococcus aureus [18] = assay: Antimicrobial activity against drug-susceptible Staphylococcus aureus 3 after 20 hrs by agar dilution method; type: functional; outline: as §2
# Streptococcus pneumoniae [19] = assay: Antimicrobial activity against Streptococcus pneumoniae 9 expressing mefA after 20 hrs by agar dilution method; type: functional; outline: as §1
# Staphylococcus aureus [20] = assay: Antimicrobial activity against Staphylococcus aureus 6 expressing inducible ermC after 20 hrs by agar dilution method
# Streptococcus pneumoniae [21] = assay: Antimicrobial activity against Streptococcus pneumoniae 5 constitutively expressing ermB/mefA after 20 hrs by agar dilution method; type: functional; outline: as §1
# Staphylococcus aureus [22] = assay: Antimicrobial activity against Staphylococcus aureus 4 constitutively expressing ermA after 20 hrs by agar dilution method; type: functional; outline: as §2
# Streptococcus pneumoniae [23] = assay: Antimicrobial activity against Streptococcus pneumoniae 6 constitutively expressing ermB after 20 hrs by agar dilution method; type: functional; outline: as §1
# Streptococcus pneumoniae [24] = assay: Antimicrobial activity against Streptococcus pneumoniae 4 constitutively expressing ermB after 20 hrs by agar dilution method; type: functional; outline: as §1
# Streptococcus pyogenes [25] = assay: Antimicrobial activity against Streptococcus pyogenes 2 constitutively expressing ermB after 20 hrs by agar dilution method; type: functional; outline: as §1
# [26] = Haemophilus influenzae, 20 h, read-out: MIC
# [27] = Streptococcus pneumoniae, 20 h, read-out: MIC
MIC (Streptococcus pneumoniae [1]),MIC (Streptococcus pyogenes [2]),MIC (Moraxella catarrhalis [3]),MIC (Streptococcus pneumoniae [4]),MIC (Haemophilus influenzae [5]),MIC (Haemophilus influenzae [6]),MIC (Haemophilus influenzae [7]),MIC (Staphylococcus aureus [8]),MIC (Moraxella catarrhalis [9]),MIC (Streptococcus pneumoniae [10]),MIC (Streptococcus pneumoniae [11]),MIC (Staphylococcus aureus [12]),MIC (Streptococcus pneumoniae [13]),MIC (Streptococcus pneumoniae [14]),MIC (Staphylococcus aureus [15]),MIC (Streptococcus pyogenes [16]),MIC (Staphylococcus aureus [18]),MIC (Streptococcus pneumoniae [19]),MIC (Staphylococcus aureus [20]),MIC (Haemophilus influenzae [17]),Compound,further results
0.015 µg/mL,0.25 µg/mL,1 µg/mL,16 µg/mL,16 µg/mL,8 µg/mL,8 µg/mL,0.25 µg/mL,1 µg/mL,16 µg/mL,0.06 µg/mL,0.5 µg/mL,0.06 µg/mL,0.03 µg/mL,0.25 µg/mL,0.06 µg/mL,0.25 µg/mL,0.06 µg/mL,0.5 µg/mL,–,CCOC(=O)[C@H]1[C@H](C)O[C@@H](O[C@H]2[C@H](N(C)C)[C@@H](O)[C@H](O[C@H]3[C@@H](CC=O)C[C@@H](C)[C@@H](O)CN(C)CC(CCCc4ccnc5ccccc45)CCOC(=O)C[C@@H](OC(=O)CC)[C@@H]3OC)O[C@@H]2C)C[C@@]1(C)O (stereo in doubt; form 2),MIC (Haemophilus influenzae [17]; [26]): 2 µg/mL
0.03 µg/mL,0.5 µg/mL,2 µg/mL,8 µg/mL,–,16 µg/mL,16 µg/mL,0.25 µg/mL,2 µg/mL,8 µg/mL,0.06 µg/mL,1 µg/mL,0.06 µg/mL,0.06 µg/mL,0.25 µg/mL,0.13 µg/mL,0.25 µg/mL,0.06 µg/mL,0.5 µg/mL,–,CCOC(=O)[C@H]1[C@H](C)O[C@@H](O[C@H]2[C@H](N(C)C)[C@@H](O)[C@H](O[C@H]3[C@@H](CC=O)C[C@@H](C)[C@@H](O)CN(C)CC(/C=C\Cc4ccnc5ccccc45)CCOC(=O)C[C@@H](OC(=O)CC)[C@@H]3OC)O[C@@H]2C)C[C@@]1(C)O (stereo in doubt; form 1),MIC (Streptococcus pneumoniae [21]; [27]): > 128 µg/mL; MIC (Haemophilus influenzae [5]; [26]): 64 µg/mL; MIC (Staphylococcus aureus [22]): > 128 µg/mL; MIC (Streptococcus pneumoniae [23]; [27]): > 128 µg/mL; MIC (Streptococcus pneumoniae [24]; [27]): > 128 µg/mL; MIC (Streptococcus pyogenes [25]): > 128 µg/mL
0.13 µg/mL,2 µg/mL,8 µg/mL,64 µg/mL,64 µg/mL,8 µg/mL,16 µg/mL,4 µg/mL,8 µg/mL,64 µg/mL,0.25 µg/mL,8 µg/mL,0.25 µg/mL,0.25 µg/mL,4 µg/mL,0.5 µg/mL,2 µg/mL,0.25 µg/mL,4 µg/mL,2 µg/mL,CCOC(=O)[C@H]1[C@H](C)O[C@@H](O[C@H]2[C@H](N(C)C)[C@@H](O)[C@H](O[C@H]3[C@@H](CC=O)C[C@@H](C)[C@@H](O)CN(C)CCC(CCCc4ccnc5ccccc45)NC(=O)C[C@@H](OC(=O)CC)[C@@H]3OC)O[C@@H]2C)C[C@@]1(C)O (stereo in doubt; form 2),–
0.015 µg/mL,0.5 µg/mL,2 µg/mL,128 µg/mL,64 µg/mL,16 µg/mL,16 µg/mL,0.25 µg/mL,2 µg/mL,128 µg/mL,0.06 µg/mL,0.5 µg/mL,0.06 µg/mL,0.03 µg/mL,0.25 µg/mL,0.13 µg/mL,0.25 µg/mL,0.06 µg/mL,0.5 µg/mL,4 µg/mL,CCOC(=O)[C@H]1[C@H](C)O[C@@H](O[C@H]2[C@H](N(C)C)[C@@H](O)[C@H](O[C@H]3[C@@H](CC=O)C[C@@H](C)[C@@H](O)CN(C)CC(/C=C/Cc4cnc5ccccc5c4)CCOC(=O)C[C@@H](OC(=O)CC)[C@@H]3OC)O[C@@H]2C)C[C@@]1(C)O (stereo in doubt; form 2),MIC (Streptococcus pneumoniae [21]): >128 µg/mL; MIC (Streptococcus pneumoniae [23]): >128 µg/mL; MIC (Streptococcus pneumoniae [24]): >128 µg/mL
